Measured values as given in PMC10972827 (Food Chemistry: X, 2024).
≈ marks a conversion by molar mass, not a printed value.

Assays:
α-amylase [1] = test: Inhibitory kinetic assay; type: biochemical; conditions: Lineweaver-Burk double reciprocal plots, 0.5-2.0% starch
Outline: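 Commercial α-amylase (0.35 mL, 10 U/mL) preincubated alone or with theaflavin monomer for 5 min at 37 °C. Soluble starch (0.5, 1.0, 1.5, 2.0%) added and incubated 15 min at 37 °C. Reducing sugar measured with DNS reagent (100 °C, 5 min), A540. Initial velocities fitted to Michaelis–Menten for Km and Vmax. Inhibition type assigned from Lineweaver–Burk double-reciprocal plots. Results given as mean ± SD.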

α-amylase [2] = test: α-amylase activity test; type: biochemical; conditions: α-amylase 10 U/mL, 1% soluble starch, 37 °C
α-amylase [3] = test: Fluorescence spectroscopy; type: binding
Outline: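 Commercial α-amylase (10 U/mL) mixed with each theaflavin monomer (10–200 μg/mL) at each temperature. Fluorescence spectra recorded at 278 nm over a 290–450 nm scan. Ksv derived from the Stern–Volmer relation (τ0 10−8 s). Ka and n derived from a log((F0−F)/F) vs log[Q] plot. ΔH and ΔS derived from a van't Hoff fit. Results given as mean ± SD.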

SMILES: O=c1c(O)cc([C@H]2Oc3cc(O)cc(O)c3C[C@H]2O)cc2c([C@H]3Oc4cc(O)cc(O)c4C[C@H]3O)cc(O)c(O)c12 [TF1, theaflavin]
- inhibition type against α-amylase (α-amylase [1]): mixed
- IC50, inhibitory activity on α-amylase (α-amylase [2]): 71.43 µg/mL (≈ 127 µM)
- Ka (binding constant) (α-amylase [3]; 298 K): 4.4955 L/g
- Ksv (quenching constant) (α-amylase [3]; 298 K): 4.7890 L/g
- Ka (binding constant) (α-amylase [3]; 303 K): 5.1038 L/g
- Ksv (quenching constant) (α-amylase [3]; 303 K): 4.6468 L/g
- Ka (binding constant) (α-amylase [3]; 310 K): 5.6151 L/g
- Ksv (quenching constant) (α-amylase [3]; 310 K): 4.2950 L/g
